The text below walks through data of ChEMBL document CHEMBL4041498, “Antibacterial and Cytotoxic Actinomycins Y6-Y9 and Zp from Streptomyces sp. Strain Gö-GS12” (J Nat Prod, 2016).

≈ marks a conversion by molar mass, not a printed value. Numbered stars: 1 amine (or outer) side, 2 acyl side, 3 side chain; on linkers, the order of the positions; unused ones are H or OH. Bridge positions count the residues as written; N and C are the ends. Square brackets hold non-standard residues; d marks the D form. Peptide text beside a SMILES is read from it. I, II: the chains in the order shown. Actinocin(1to9) = Cc1c2oc3c(C)ccc(C(=O)[*:2])c3nc-2c(C(=O)[*:1])c(N)c1=O; Actinocin(9to1) = Cc1c2oc3c(C)ccc(C(=O)[*:1])c3nc-2c(C(=O)[*:2])c(N)c1=O; Pro(3S-OH,5S-Me) = C[C@H]1C[C@H](O)[C@@H](C(=O)O)N1; X2 = O=C([C@@H](N[*:1])[C@@H](CCl)O[*:3])[*:2]; X1 = O=C([C@@H](N[*:1])[C@@H](CO)O[*:3])[*:2]; Pro(5S-Me) = C[C@H]1CC[C@@H](C(=O)O)N1; Pro(4-oxo) = O=C1CN[C@H](C(=O)O)C1; NMeV = CN[C@H](C(=O)O)C(C)C; NMeA = CN[C@@H](C)C(=O)O; Sar = CNCC(=O)O Where only a bound is given, the exact number is not on record here.

Experiment [1] can be described thus: Antibacterial activity against Salmonella enterica ATCC 10708 after incubated for 16 to 48 hrs at 28 to 37 degC by spectrofluorometric method. The experiment is classed as functional. The method, boiled down: (§1)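 Overnight cultures (16 h, 37 °C, 250 rpm) were grown in tryptic soy broth (S. aureus, M. luteus), LB (B. subtilis, E. coli), nutrient broth (S. enterica), Middlebrook 7H9 + OADC (M. aurum) or YAPD (S. cerevisiae). They were diluted to OD600 ~0.1 and exposed to serial dilutions from a final maximum of ~10 μg/mL, then shaken at 160 rpm. OD600 was normalized to DMSO control, and MIC was taken as the lowest concentration inhibiting growth.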

The test system of the next experiment is Bacillus spizizenii. The experiment in a line: Antibacterial activity against Bacillus subtilis ATCC 6633 after incubated for 16 to 48 hrs at 28 to 37 degC by spectrofluorometric method. The format is functional. The method, boiled down: as §1
The next experiment has as its system Micrococcus luteus. The experiment in a line: Antibacterial activity against Micrococcus luteus ATCC 15307 after incubated for 16 to 48 hrs at 28 to 37 degC by spectrofluorometric method. The format is functional. The method, boiled down: as §1
The test system of a further experiment is Escherichia coli. The experiment in a line: Antibacterial activity against Escherichia coli ATCC 12435 after incubated for 16 to 48 hrs at 28 to 37 degC by spectrofluorometric method. The format is functional. The method, boiled down:
as §1

A further experiment deals with Mycolicibacterium aurum. The experiment in a line: Antibacterial activity against Mycobacterium aurum ATCC 23366 after incubated for 16 to 48 hrs at 28 to 37 degC […]. The format is functional.
For the next experiment, the system named is Staphylococcus aureus. The experiment in a line: Antibacterial activity against Staphylococcus aureus ATCC 6538 after incubated for 16 to 48 hrs at 28 to 37 degC by spectrofluorometric method. The experiment is classed as functional. The method, boiled down: as §1
A further experiment has as its system Saccharomyces cerevisiae. Description: Antifungal activity against Saccharomyces cerevisiae ATCC 204508 after incubated for 16 to 48 hrs at 28 to 37 degC by spectrofluorometric method. The format is functional.
Another experiment concerns PC-3. The experiment in a line: Cytotoxicity against human PC3 cells assessed as reduction in cell viability after 48 hrs by alamar blue assay. The experiment is classed as functional, cell-based. As to conditions: PC-3, 48 h. The method, boiled down:
(§2)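 A549 cells were grown in DMEM/F-12 Kaighn's and PC3 cells in MEM/EBSS, both with 10% heat-inactivated FBS, penicillin/streptomycin and 2 mM L-glutamine. Cells were seeded at 5 × 10^3 per well, attached 24 h at 37 °C in 5% CO2, then exposed for 2 days. Values are % of untreated control from three independent experiments.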
For orientation: The colour change of resazurin is a common sign of viable cells or microbes.

For the next experiment, the system named is A549. The experiment in a line: Cytotoxicity against human A549 cells assessed as reduction in cell viability after 48 hrs by alamar blue assay. The experiment is classed as functional, cell-based. As to conditions: A549, 48 h. Summed up:
as §2

As a reminder, the MIC is the lowest concentration that inhibits growth of the organism. Read a low MIC as inhibition by little substance. As to `Cc1c2oc3c(C)ccc(C(=O)N[C@@H]4C(=O)N[C@H](C(C)C)C(=O)N5[C@@H](C)CC[C@H]5C(=O)N(C)CC(=O)N(C)[C@@H](C(C)C)C(=O)O[C@@H]4C)c3nc-2c(C(=O)N[C@@H]2C(=O)N[C@H](C(C)C)C(=O)N3[C@@H](C)CC[C@H]3C(=O)N(C)CC(=O)N(C)[C@@H](C(C)C)C(=O)O[C@@H]2C)c(N)c1=O` (I: T[dV][Pro(5S-Me)][Sar][NMeV] / II: T[dV][Pro(5S-Me)][Sar][NMeV]; ester I:1-I:C, II:1-II:C; linker I:N-II:N via Actinocin(9to1)), the MIC in experiment [1] is above 9.36 µg/mL; with Bacillus spizizenii it was 0.006 µg/mL (≈ 0.00467 µM).

Consider `Cc1c2oc3c(C)ccc(C(=O)N[C@@H]4C(=O)N[C@H](C(C)C)C(=O)N5[C@H](C(=O)N(C)CC(=O)N(C)[C@@H](C(C)C)C(=O)O[C@@H]4C)[C@@H](O)C[C@@H]5C)c3nc-2c(C(=O)N[C@@H]2C(=O)N[C@H](C(C)C)C(=O)N3CC(=O)C[C@H]3C(=O)N(C)CC(=O)N(C)[C@@H](C)C(=O)O[C@@H]2CO)c(N)c1=O` (I: [X1][dV][Pro(4-oxo)][Sar][NMeA] / II: T[dV][Pro(3S-OH,5S-Me)][Sar][NMeV]; ester I:1-I:C, II:1-II:C; linker I:N-II:N via Actinocin(1to9)), for which the values for the MIC (in [1]; in the experiment with Micrococcus luteus) were above 9.33 µg/mL and 0.12 µg/mL (≈ 0.0932 µM), respectively.

Take `Cc1c2oc3c(C)ccc(C(=O)N[C@@H]4C(=O)N[C@H](C(C)C)C(=O)N5[C@H](C(=O)N(C)CC(=O)N(C)[C@@H](C(C)C)C(=O)O[C@@H]4C)[C@@H](O)C[C@@H]5C)c3nc-2c(C(=O)OC[C@H](O)[C@@H]2NC(=O)[C@H](C)N(C)C(=O)CN(C)C(=O)[C@@H]3CC(=O)CN3C(=O)[C@@H](C(C)C)NC2=O)c(N)c1=O`: the MIC is above 9.33 µg/mL against Escherichia coli; above 9.33 µg/mL in experiment [1]; above 9.33 µg/mL in the experiment with Mycolicibacterium aurum; above 9.33 µg/mL with Staphylococcus aureus; above 9.33 µg/mL with Saccharomyces cerevisiae; 4.67 µg/mL (≈ 3.63 µM) in the experiment with Micrococcus luteus. This compound displayed an MIC with Bacillus spizizenii above 9.33 µg/mL.

Turning to `Cc1c2oc3c(C)ccc(C(=O)N[C@@H]4C(=O)N[C@H](C(C)C)C(=O)N5[C@@H](C)CC[C@H]5C(=O)N(C)CC(=O)N(C)[C@@H](C(C)C)C(=O)O[C@@H]4C)c3nc-2c(C(=O)N[C@@H]2C(=O)N[C@H](C(C)C)C(=O)N3CC(=O)C[C@H]3C(=O)N(C)CC(=O)N(C)[C@@H](C)C(=O)O[C@@H]2C)c(N)c1=O` (I: T[dV][Pro(4-oxo)][Sar][NMeA] / II: T[dV][Pro(5S-Me)][Sar][NMeV]; ester I:1-I:C, II:1-II:C; linker I:N-II:N via Actinocin(1to9)), the figures for the MIC (in [1]; in the experiment with Micrococcus luteus) were above 9.57 µg/mL and 0.003 µg/mL (≈ 0.00239 µM), respectively.

Consider `Cc1c2oc3c(C)ccc(C(=O)N[C@@H]4C(=O)N[C@H](C(C)C)C(=O)N5[C@H](C(=O)N(C)CC(=O)N(C)[C@@H](C(C)C)C(=O)O[C@@H]4C)[C@@H](O)C[C@@H]5C)c3nc-2c(C(=O)OC[C@H](O)[C@@H]2NC(=O)[C@H](C)N(C)C(=O)CN(C)C(=O)[C@@H]3C[C@@H](O)CN3C(=O)[C@@H](C(C)C)NC2=O)c(N)c1=O`, for which the MIC with Escherichia coli was above 9.32 µg/mL; in [1], above 9.32 µg/mL; against Mycolicibacterium aurum, above 9.32 µg/mL; against Staphylococcus aureus it was above 9.32 µg/mL; against Saccharomyces cerevisiae, above 9.32 µg/mL; in the experiment on Micrococcus luteus, 4.66 µg/mL (≈ 3.61 µM). The same compound registered an MIC in the experiment with Bacillus spizizenii above 9.32 µg/mL.

In turn, `Cc1c2oc3c(C)ccc(C(=O)N[C@@H]4C(=O)N[C@H](C(C)C)C(=O)N5[C@H](C(=O)N(C)CC(=O)N(C)[C@@H](C(C)C)C(=O)O[C@@H]4C)[C@@H](O)C[C@@H]5C)c3nc-2c(C(=O)N[C@@H]2C(=O)N[C@H](C(C)C)C(=O)N3CC(=O)C[C@H]3C(=O)N(C)CC(=O)N(C)[C@@H](C)C(=O)O[C@@H]2CCl)c(N)c1=O` (I: [X2][dV][Pro(4-oxo)][Sar][NMeA] / II: T[dV][Pro(3S-OH,5S-Me)][Sar][NMeV]; ester I:1-I:C, II:1-II:C; linker I:N-II:N via Actinocin(1to9)) gave an MIC in [1] above 9.2 µg/mL.

`Cc1c2oc3c(C)ccc(C(=O)N[C@@H]4C(=O)N[C@H](C(C)C)C(=O)N5[C@H](C(=O)N(C)CC(=O)N(C)[C@@H](C(C)C)C(=O)O[C@@H]4C)[C@@H](O)C[C@@H]5C)c3nc-2c(C(=O)N[C@@H]2C(=O)N[C@H](C(C)C)C(=O)N3CC(=O)C[C@H]3C(=O)N(C)CC(=O)N(C)[C@@H](C)C(=O)O[C@@H]2C)c(N)c1=O` (I: T[dV][Pro(4-oxo)][Sar][NMeA] / II: T[dV][Pro(3S-OH,5S-Me)][Sar][NMeV]; ester I:1-I:C, II:1-II:C; linker I:N-II:N via Actinocin(1to9)): the MIC in experiment [1] was above 9.45 µg/mL.

By EC50 is commonly meant the concentration needed to bring the measured effect to its halfway point. Take `Cc1c2oc3c(C)ccc(C(=O)N[C@@H]4C(=O)N[C@H](C(C)C)C(=O)N5[C@H](C(=O)N(C)CC(=O)N(C)[C@@H](C(C)C)C(=O)O[C@@H]4C)[C@@H](O)C[C@@H]5C)c3nc-2c2c(c1=O)N[C@H]([C@@H]1NC(=O)[C@H](C)N(C)C(=O)CN(C)C(=O)[C@@H]3CC(=O)CN3C(=O)[C@@H](C(C)C)NC1=O)COC2=O`: the EC50 was 76.7 nM in the experiment on PC-3 and 71.5 nM with A549. The MIC against Escherichia coli was above 9.46 µg/mL; in experiment [1], above 9.46 µg/mL; in the experiment on Mycolicibacterium aurum, 0.95 µg/mL (≈ 0.748 µM); against Staphylococcus aureus it was 2.37 µg/mL (≈ 1.87 µM); against Saccharomyces cerevisiae, 9.46 µg/mL (≈ 7.45 µM); in the experiment on Micrococcus luteus, 0.59 µg/mL (≈ 0.465 µM). Besides, inhibition of growth against Bacillus spizizenii (MIC) required 0.59 µg/mL (≈ 0.465 µM).

On to `Cc1c2oc3c(C)ccc(C(=O)N[C@@H]4C(=O)N[C@H](C(C)C)C(=O)N5CCC[C@H]5C(=O)N(C)CC(=O)N(C)[C@@H](C(C)C)C(=O)O[C@@H]4C)c3nc-2c(C(=O)N[C@@H]2C(=O)N[C@H](C(C)C)C(=O)N3CCC[C@H]3C(=O)N(C)CC(=O)N(C)[C@@H](C(C)C)C(=O)O[C@@H]2C)c(N)c1=O` [DACTINOMYCIN] (I: T[dV]P[Sar][NMeV] / II: T[dV]P[Sar][NMeV]; ester I:1-I:C, II:1-II:C; linker I:N-II:N via Actinocin(1to9)), for which the minimum inhibitory concentration (MIC) in [1] amounted to 9.57 µg/mL (≈ 7.62 µM); with Mycolicibacterium aurum, 0.6 µg/mL (≈ 0.478 µM); against Staphylococcus aureus, 0.006 µg/mL (≈ 0.00478 µM); in the experiment on Saccharomyces cerevisiae it was 4.79 µg/mL (≈ 3.82 µM); in the experiment with Micrococcus luteus, 0.003 µg/mL (≈ 0.00239 µM); against Bacillus spizizenii it was 0.002 µg/mL (≈ 0.00159 µM).
